Here are results for twelve compounds from ChEMBL document CHEMBL1773058, “Synthesis of 4β-carbamoyl epipodophyllotoxins as potential antitumour agents” (2011).

Molecules are shown by their SMILES. The source made the active and inactive calls. The rule behind the calls is not given here.

One assay has as its system SiHa. As to the kind of experiment: Growth inhibition of human SiHa cells after 48 hrs by sulforhodamine B assay. It is filed as functional. The essentials: (§1)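 Cells grown in RPMI-1640 (2 mM glutamine, pH 7.4, 10% FCS, penicillin/streptomycin) at 37 °C, 5% CO2. Subconfluent cells trypsinised, used at >97% viability (trypan blue), plated and grown 24 h, then exposed to test materials 48 h in triplicate. Fixed with TCA at 4 °C for 1 h, stained 30 min with 0.4% SRB in 1% acetic acid, dye solubilised in 10 mM Tris pH 10.4, OD read at 540 nm. GI50 reported.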
A general note: The SRB assay estimates cell density from bound dye.

The nature of assay [1]: Growth inhibition of human Gurav cells after 48 hrs by sulforhodamine B assay. Type of assay: functional. The essentials:
as §1

In a further assay the test system is PC-3. As to the kind of experiment: Growth inhibition of human PC3 cells after 48 hrs by sulforhodamine B assay. Type of assay: functional. As to conditions: PC-3, 48 h. The essentials: as §1
For another assay, the system named is KB. The assay is described as follows: Growth inhibition of human KB cells after 48 hrs by sulforhodamine B assay. Type of assay: functional. In outline: as §1
Another assay has as its system COLO 205. The assay is described as follows: Growth inhibition of human COLO205 cells after 48 hrs by sulforhodamine B assay. It is filed as functional. As to conditions: COLO 205, 48 h. The essentials:
as §1

Assay [2] in a line: Growth inhibition of human DWD cells after 48 hrs by sulforhodamine B assay. It is filed as functional. The essentials:
as §1

For the next assay, the system named is ZR-75-1. The assay is described as follows: Growth inhibition of human ZR-75-1 cells after 48 hrs by sulforhodamine B assay. It is filed as functional. The note with it: ZR-75-1, 48 h. The essentials: as §1
A further assay has as its system A2780. As to the kind of experiment: Growth inhibition of human A2780 cells after 48 hrs by sulforhodamine B assay. Type of assay: functional. As to conditions: A2780, 48 h. In outline: as §1
For assay [3], the target named is DNA topoisomerase 2-alpha (Homo sapiens) (UniProt P11388). As to the kind of experiment: Inhibition of topoisomerase 2 assessed as inhibition of relaxation of supercoiled pBR322 plasmid DNA at 10 uM to 1 mM by ethidium bromide staining. The essentials:
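Topo II relaxation reaction stopped with 10% SDS, then proteinase K treatment and extraction with chloroform/isoamyl alcohol (24:1). Products resolved on 1% agarose gel in TAE (40 mM Tris-acetate pH 8.0, 1 mM EDTA) and stained with 0.5 µg/ml ethidium bromide.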

In the next assay the test system is A549. The assay is described as follows: Growth inhibition of human A549 cells after 48 hrs by sulforhodamine B assay. Type of assay: functional. The note with it: A549, 48 h. The essentials:
as §1

In a further assay the test system is HOP-62. The assay is described as follows: Growth inhibition of human HOP62 cells after 48 hrs by sulforhodamine B assay. Type of assay: functional. The note with it: HOP-62, 48 h. The essentials:
as §1

The subject of a further assay is MCF7. As to the kind of experiment: Growth inhibition of human MCF7 cells after 48 hrs by sulforhodamine B assay. It is filed as functional. The note with it: MCF7, 48 h. The essentials: as §1

Chain of DNA topoisomerase 2-alpha (Homo sapiens) (P11388 whole entry): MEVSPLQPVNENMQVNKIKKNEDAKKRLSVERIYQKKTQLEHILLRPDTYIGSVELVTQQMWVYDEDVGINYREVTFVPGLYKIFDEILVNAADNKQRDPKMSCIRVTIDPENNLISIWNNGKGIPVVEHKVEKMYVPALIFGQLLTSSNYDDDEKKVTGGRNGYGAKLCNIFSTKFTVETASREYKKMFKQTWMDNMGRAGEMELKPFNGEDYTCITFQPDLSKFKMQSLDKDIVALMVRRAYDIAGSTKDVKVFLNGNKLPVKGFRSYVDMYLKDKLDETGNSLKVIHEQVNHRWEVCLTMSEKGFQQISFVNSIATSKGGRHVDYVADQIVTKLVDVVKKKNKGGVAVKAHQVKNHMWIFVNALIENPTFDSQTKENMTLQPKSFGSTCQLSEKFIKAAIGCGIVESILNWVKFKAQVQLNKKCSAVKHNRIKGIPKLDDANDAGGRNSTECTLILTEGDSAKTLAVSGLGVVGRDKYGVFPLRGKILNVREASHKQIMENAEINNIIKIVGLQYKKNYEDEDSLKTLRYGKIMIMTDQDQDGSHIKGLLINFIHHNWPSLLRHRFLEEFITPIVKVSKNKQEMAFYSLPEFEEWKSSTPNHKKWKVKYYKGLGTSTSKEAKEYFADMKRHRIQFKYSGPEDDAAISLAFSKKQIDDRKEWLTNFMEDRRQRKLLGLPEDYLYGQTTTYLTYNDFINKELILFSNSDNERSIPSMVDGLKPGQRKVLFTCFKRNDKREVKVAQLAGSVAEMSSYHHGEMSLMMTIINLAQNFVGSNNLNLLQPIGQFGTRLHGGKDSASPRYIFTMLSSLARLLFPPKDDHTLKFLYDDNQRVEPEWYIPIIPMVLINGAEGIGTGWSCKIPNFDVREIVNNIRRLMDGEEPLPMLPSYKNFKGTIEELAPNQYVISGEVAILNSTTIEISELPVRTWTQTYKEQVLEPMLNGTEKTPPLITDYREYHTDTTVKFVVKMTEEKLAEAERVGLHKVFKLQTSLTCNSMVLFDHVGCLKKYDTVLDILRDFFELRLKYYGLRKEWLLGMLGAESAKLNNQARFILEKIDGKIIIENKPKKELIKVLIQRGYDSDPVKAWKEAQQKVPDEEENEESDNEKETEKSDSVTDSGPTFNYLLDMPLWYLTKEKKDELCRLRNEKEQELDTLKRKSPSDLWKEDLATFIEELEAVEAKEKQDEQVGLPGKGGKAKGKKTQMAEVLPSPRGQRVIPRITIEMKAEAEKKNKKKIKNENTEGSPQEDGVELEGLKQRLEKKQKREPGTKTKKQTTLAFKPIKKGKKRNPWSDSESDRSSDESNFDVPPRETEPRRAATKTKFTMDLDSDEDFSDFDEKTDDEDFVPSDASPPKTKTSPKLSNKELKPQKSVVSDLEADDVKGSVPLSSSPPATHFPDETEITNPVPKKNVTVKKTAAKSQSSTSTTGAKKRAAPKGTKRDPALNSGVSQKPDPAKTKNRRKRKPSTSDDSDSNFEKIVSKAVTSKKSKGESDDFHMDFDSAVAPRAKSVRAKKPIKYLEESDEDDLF

Take `COc1cc([C@@H]2c3cc4c(cc3[C@@H](OC(=O)N3CCOCC3)[C@H]3COC(=O)[C@H]23)OCO4)cc(OC)c1OC`: the GI50 (commonly the concentration that inhibits growth by half) is 1400 nM in the assay on SiHa; 140 nM in assay [1]; 160 nM in the assay on PC-3; 120 nM in the assay on KB; 2700 nM in the assay with COLO 205; less than 100 nM in [2]. Moreover, the GI50 is 140 nM in the assay on ZR-75-1; 130 nM in the assay with A2780; less than 100 nM with A549; 130 nM in the assay with HOP-62; 160 nM with MCF7. For the same compound, the inhibition result in [3] was “Active”.
Consider `COc1cc([C@@H]2c3cc4c(cc3[C@@H](OC(=O)NC(C)C)[C@H]3COC(=O)[C@H]23)OCO4)cc(OC)c1OC`, for which the GI50 is 190 nM in the assay on SiHa; 160 nM in [1]; 190 nM in the assay with PC-3; 180 nM in the assay with KB; 2700 nM in the assay on COLO 205; less than 100 nM in assay [2]. The GI50 is 150 nM in the assay with ZR-75-1; 140 nM with A2780; less than 100 nM in the assay on A549; 2100 nM in the assay with HOP-62; 190 nM in the assay with MCF7.
Regarding `COc1cc([C@@H]2c3cc4c(cc3[C@@H](OC(=O)NCCN(C)C)[C@H]3COC(=O)[C@H]23)OCO4)cc(OC)c1OC`, the GI50 is 2100 nM in the assay with SiHa; 150 nM in [1]; 150 nM in the assay on PC-3; 160 nM with KB; 2100 nM with COLO 205; less than 100 nM in assay [2]. Moreover, the GI50 in the assay with ZR-75-1 is less than 100 nM; with A2780, 120 nM; in the assay on A549 it was less than 100 nM; with HOP-62, 120 nM; with MCF7, 110 nM.
`CCCNC(=O)O[C@@H]1c2cc3c(cc2[C@@H](c2cc(OC)c(OC)c(OC)c2)[C@H]2C(=O)OC[C@@H]21)OCO3`: the concentration for 50% growth inhibition (GI50) with SiHa was found to be 1200 nM; in assay [1], 170 nM; in the assay with PC-3 it was 170 nM; in the assay with KB, 2100 nM; with COLO 205 it was 2700 nM; in [2], 2000 nM. Besides, the 50% growth inhibitory concentration (GI50) in the assay with ZR-75-1 was 190 nM; in the assay with A2780 it was 190 nM; in the assay on A549, less than 100 nM; in the assay on HOP-62, 160 nM; in the assay with MCF7, 2000 nM.
As to `COc1cc([C@@H]2c3cc4c(cc3[C@@H](OC(=O)N(C)C)[C@H]3COC(=O)[C@H]23)OCO4)cc(OC)c1OC`, the GI50 in the assay with SiHa is 2100 nM; in assay [1], 170 nM; in the assay on PC-3, 150 nM; in the assay on KB, 180 nM; in the assay with COLO 205, 2100 nM; in assay [2] it was less than 100 nM. In addition, the GI50 in the assay with ZR-75-1 is 120 nM; in the assay on A2780, 180 nM; in the assay with A549 it was less than 100 nM; in the assay with HOP-62, 130 nM; in the assay on MCF7, 160 nM.
As for `COc1cc([C@@H]2c3cc4c(cc3[C@@H](OC(=O)NCCc3c[nH]c5ccccc35)[C@H]3COC(=O)[C@H]23)OCO4)cc(OC)c1OC`, the concentration for 50% growth inhibition (GI50) with SiHa was 1800 nM; in assay [1], 120 nM; in the assay on PC-3 it was 160 nM; with KB, 180 nM; with COLO 205, 120 nM; in [2] it was less than 100 nM. The GI50 with ZR-75-1 is 130 nM; in the assay on A2780, 110 nM; in the assay with A549 it was less than 100 nM; with HOP-62 it was 2100 nM; with MCF7, 160 nM. Also, in assay [3], the inhibition entry is “Active”.
As for `C#CCNC(=O)O[C@@H]1c2cc3c(cc2[C@@H](c2cc(OC)c(OC)c(OC)c2)[C@H]2C(=O)OC[C@@H]21)OCO3`, the concentration for 50% growth inhibition (GI50) was 1900 nM in the assay on SiHa; 140 nM in assay [1]; 160 nM in the assay on PC-3; 170 nM in the assay with KB; 2700 nM in the assay with COLO 205; less than 100 nM in assay [2]. For the same compound, the GI50 with ZR-75-1 was 140 nM; in the assay with A2780, 160 nM; with A549 it was less than 100 nM; with HOP-62, 140 nM; with MCF7, 190 nM.
On to `COc1cc([C@@H]2c3cc4c(cc3[C@@H](O[C@@H]3O[C@@H]5CO[C@@H](C)O[C@H]5[C@H](O)[C@H]3O)[C@H]3COC(=O)[C@H]23)OCO4)cc(OC)c1O` [ETOPOSIDE], for which the concentration for 50% growth inhibition (GI50) in the assay with SiHa worked out at 3100 nM; in assay [1], 500 nM; in the assay on PC-3, 2600 nM; in the assay with KB it was 300 nM; with COLO 205, 130 nM; in assay [2] it was 600 nM. Also, the GI50 in the assay on ZR-75-1 is 200 nM; in the assay with A2780, 1300 nM; with A549, 3080 nM; with HOP-62, 800 nM; with MCF7, 2100 nM.
On to `O=c1[nH]cc(F)c(=O)[nH]1` [FLUOROURACIL], for which the GI50 with SiHa worked out at 6300 nM; in assay [1] it was 3100 nM; with PC-3 it was 12000 nM; in the assay with KB it was 5200 nM; in the assay on COLO 205 it was 2800 nM; in assay [2] it was 6100 nM. In addition, the concentration for 50% growth inhibition (GI50) in the assay on ZR-75-1 amounted to 2300 nM; in the assay on A2780 it was 3500 nM; with A549, 2400 nM; in the assay on HOP-62, 4100 nM; in the assay with MCF7, 2800 nM.
Turning to `COCCNC(=O)O[C@@H]1c2cc3c(cc2[C@@H](c2cc(OC)c(OC)c(OC)c2)[C@H]2C(=O)OC[C@@H]21)OCO3`, the concentration for 50% growth inhibition (GI50) in the assay with SiHa was 2400 nM; in assay [1] it was 140 nM; in the assay with PC-3, 160 nM; in the assay with KB, 150 nM; in the assay with COLO 205, 2200 nM; in assay [2], less than 100 nM. The GI50 in the assay with ZR-75-1 was less than 100 nM; in the assay with A2780, 150 nM; in the assay on A549, less than 100 nM; with HOP-62 it was 120 nM; in the assay on MCF7, 150 nM.
Turning to `COc1cc([C@@H]2c3cc4c(cc3[C@@H](OC(=O)NCC3CC3)[C@H]3COC(=O)[C@H]23)OCO4)cc(OC)c1OC`, the GI50 came to 2300 nM with SiHa; 180 nM in assay [1]; 2300 nM in the assay on PC-3; 2400 nM in the assay with KB; 2500 nM with COLO 205; 2000 nM in [2]. Further, the 50% growth inhibitory concentration (GI50) in the assay on ZR-75-1 is 190 nM; in the assay with A2780, 2000 nM; in the assay on A549, less than 100 nM; with HOP-62, 2500 nM; with MCF7 it was 2300 nM.
For the compound `COc1cc([C@@H]2c3cc4c(cc3[C@@H](OC(=O)NCc3ccc(C(F)(F)F)cc3)[C@H]3COC(=O)[C@H]23)OCO4)cc(OC)c1OC`, the GI50 with SiHa came to 2000 nM; in assay [1] it was 190 nM; in the assay with PC-3, 2100 nM; with KB, 180 nM; in the assay with COLO 205, 150 nM; in assay [2] it was 2000 nM. The GI50 was 160 nM in the assay with ZR-75-1; 180 nM with A2780; less than 100 nM in the assay on A549; 2300 nM with HOP-62; 180 nM with MCF7.
